One may read the IC50 as the point on the concentration scale where inhibition reaches its midpoint. High values mean lower potency, low ones higher potency.

This note sets out measurements from ChEMBL document CHEMBL1671775, “Synthesis, anticancer activity, and iron affinity of the Actinoplanes metabolite 7,8-dihydroxy-1-methylnaphtho[2,3-c]furan-4,9-dione” (Bioorg Med Chem, 2011).

Where only a bound is given, the exact number is not on record here.

Type in all cases: functional, cell-based
Assay [1] is described as follows: Cytotoxicity against human KB-V1/Vbl cells after 72 hrs by MTT assay. The procedure, abridged:
(§1)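 Cells were seeded at 5 × 10^4/mL and cultured 24 h, then exposed to compound for 72 h. KB-V1/Vbl cells were grown in DMEM with 10% FCS and MCF-7/Top cells in EMEM with 5% FCS, pyruvate and NaHCO3. MTT was added to a final 0.1% for 2 h. Medium was discarded, and formazan was dissolved in DMSO/SDS/acetic acid. A570 was read against A630 background. IC50 was taken from concentration–response curves versus untreated controls; four independent experiments.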

The subject of another assay is HL-60. The assay is described as follows: Cytotoxicity against human HL60 cells after 72 hrs by MTT assay. To be noted: HL-60, 72 h. The procedure, abridged: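 HL-60 cells were grown in RPMI 1640 with 10% FCS at 37 °C and 5% CO2, seeded at 5 × 10^5/mL and cultured 24 h. Cells were then exposed to compound for 72 h. MTT was added to a final 0.05% for 2 h, and formazan was dissolved in DMSO with 10% SDS and 0.6% acetic acid. A570 was read against A630 background. IC50 was taken from concentration–response curves relative to untreated controls; quadruplicate, four independent experiments.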
A general note: Formazan colour is commonly taken as a measure of viable cells.

A further assay concerns HFF. Briefly: Cytotoxicity against human HFF after 72 hrs by MTT assay. In a few lines:
(§2)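 518A2 cells and foreskin fibroblasts were grown in DMEM with 10% FCS, seeded at 5 × 10^4/mL and cultured 24 h. Cells were then exposed to compound for 72 h. MTT was added to a final 0.05% for 2 h. Medium was discarded, and formazan was dissolved in DMSO/10% SDS/0.6% acetic acid. A570 was read against A630 background. IC50 was taken from concentration–response curves versus untreated controls; four independent experiments.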

Assay [2] in a line: Cytotoxicity against human MCF7/Topo cells after 72 hrs by MTT assay. The procedure, abridged:
as §1

For another assay, the system named is HT-29. The assay is described as follows: Cytotoxicity against human HT-29 cells after 72 hrs by MTT assay. Particulars: HT-29, 72 h.
Assay [3] is described as follows: Cytotoxicity against human 518A2 cells after 72 hrs by MTT assay. Particulars: 518A2, 72 h. In a few lines:
as §2

As for `CC1=CC(=O)C(C(C)C)=CC1=O` [THYMOQUINONE], the IC50 in assay [1] came to 32 µM; with HL-60, 28 µM; in the assay on HFF, 33 µM; in assay [2], 27 µM; with HT-29, 47 µM; in assay [3] it was 28 µM.

Regarding `Cc1occ2c1C(=O)c1c(ccc(O)c1O)C2=O`, the IC50 in assay [1] is 86 µM; with HL-60, 89 µM; in the assay on HFF it was 69 µM; in assay [2], above 100 µM; in the assay with HT-29 it was 70 µM; in assay [3] it was 84 µM.

On to `COc1ccc2c(c1O)C(=O)c1c(coc1C)C2=O`, for which the half-inhibitory concentration (IC50) was 51 µM in assay [1]; 18 µM with HL-60; 31 µM with HFF; 16 µM in assay [2]; 31 µM in the assay on HT-29; above 100 µM in assay [3].
